Laboratory results taken from ChEMBL document CHEMBL1124112, “Indoline analogues of idazoxan: potent alpha 2-antagonists and alpha 1-agonists” (J Med Chem, 1988).

Columns and labels:
[1] = biological target: Adrenergic receptor alpha-2 (Rattus norvegicus) (UniProt P22086+P19328+P22909); assay: Antagonist potency towards alpha-2 adrenergic receptor determined as the dose required to produce a two fold shift of the dose-response curve to UK-14304 on the twitch response of the vas deferens (in vitro);AG- agonist; format: functional, tissue-based; conditions: filed as agonist
[2] = biological target: Adrenergic receptor alpha-1 (Rattus norvegicus) (UniProt P15823+P23944+P43140); assay: Agonism at alpha-1 adrenergic receptor, determined as the dose required to produce a two fold shift of the cirazoline on diastolic blood pressure.; format: functional, tissue-based; conditions: Artery
[3] = biological target: T1, Adrenergic receptor alpha-1 (Rattus norvegicus, UniProt P15823+P23944+P43140); assay: Inhibition of saturable binding of [3H]prazosin to alpha-1 adrenergic receptor in rat cerebral cortical membranes.; format: cell membranes, Membrane
T1 sequence (P15823 whole entry): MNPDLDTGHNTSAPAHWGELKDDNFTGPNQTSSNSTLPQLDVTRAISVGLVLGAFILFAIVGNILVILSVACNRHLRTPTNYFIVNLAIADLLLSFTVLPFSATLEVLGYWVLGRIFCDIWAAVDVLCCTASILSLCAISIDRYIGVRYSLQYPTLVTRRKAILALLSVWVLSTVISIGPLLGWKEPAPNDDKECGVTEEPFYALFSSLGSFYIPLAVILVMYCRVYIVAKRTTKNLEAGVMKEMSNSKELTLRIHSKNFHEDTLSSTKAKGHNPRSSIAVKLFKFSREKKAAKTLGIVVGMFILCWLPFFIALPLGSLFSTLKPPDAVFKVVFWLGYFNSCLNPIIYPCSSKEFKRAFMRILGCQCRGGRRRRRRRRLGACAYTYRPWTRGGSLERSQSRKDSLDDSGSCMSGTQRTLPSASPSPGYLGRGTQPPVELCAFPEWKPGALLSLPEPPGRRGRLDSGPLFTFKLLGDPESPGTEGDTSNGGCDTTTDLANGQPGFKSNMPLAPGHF
T1 sequence (P23944 whole entry): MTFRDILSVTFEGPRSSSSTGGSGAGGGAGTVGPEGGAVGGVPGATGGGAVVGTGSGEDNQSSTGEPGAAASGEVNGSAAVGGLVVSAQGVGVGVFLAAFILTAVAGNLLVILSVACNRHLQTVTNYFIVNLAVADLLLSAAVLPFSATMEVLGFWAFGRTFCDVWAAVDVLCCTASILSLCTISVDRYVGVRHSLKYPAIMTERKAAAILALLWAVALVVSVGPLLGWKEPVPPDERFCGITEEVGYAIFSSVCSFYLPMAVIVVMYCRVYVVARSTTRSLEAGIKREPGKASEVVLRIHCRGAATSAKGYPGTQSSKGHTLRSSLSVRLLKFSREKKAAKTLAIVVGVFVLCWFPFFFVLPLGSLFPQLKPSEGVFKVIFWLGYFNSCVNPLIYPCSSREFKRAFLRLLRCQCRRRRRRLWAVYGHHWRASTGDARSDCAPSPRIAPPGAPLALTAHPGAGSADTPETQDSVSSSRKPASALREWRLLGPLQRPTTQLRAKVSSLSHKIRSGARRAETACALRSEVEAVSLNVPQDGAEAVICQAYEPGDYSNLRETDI
T1 sequence (P43140 whole entry): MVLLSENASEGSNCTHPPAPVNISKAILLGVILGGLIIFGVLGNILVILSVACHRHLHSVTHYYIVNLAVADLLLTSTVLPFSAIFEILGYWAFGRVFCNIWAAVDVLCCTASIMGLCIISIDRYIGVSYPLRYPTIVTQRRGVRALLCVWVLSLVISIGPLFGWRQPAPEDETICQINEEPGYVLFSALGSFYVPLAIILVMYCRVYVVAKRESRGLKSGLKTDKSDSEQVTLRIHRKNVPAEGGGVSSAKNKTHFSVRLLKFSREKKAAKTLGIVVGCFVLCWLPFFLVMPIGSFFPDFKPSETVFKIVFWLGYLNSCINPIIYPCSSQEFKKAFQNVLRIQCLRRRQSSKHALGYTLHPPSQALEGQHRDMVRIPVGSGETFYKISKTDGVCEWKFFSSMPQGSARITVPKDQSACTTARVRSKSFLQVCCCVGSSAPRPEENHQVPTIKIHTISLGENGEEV
Method in brief: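 Rat cerebral cortical membranes were used as the α1 site source and labelled with [³H]prazosin. Compounds displaced saturable binding. Ki (nM) was defined as the concentration inhibiting saturable binding by 50%.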

[4] = test system: Rattus norvegicus; assay: In vivo ED40 is the raising diastolic blood pressure by 40 mm Hg in pithed rats. (postjunctional); format: functional; conditions: Artery
Method in brief: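 Pithed rats, compound given iv in cumulative doses. ED40 is the dose (μg/kg) raising diastolic blood pressure by 40 mmHg. Separate groups of rats (n = 4-6).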

[5] = test system: Rattus norvegicus; assay: In vivo dose required to inhibit vas deferens contraction by 25% after pretreatment with prazosin in pithed rats. (prejunctional); format: functional
Method in brief: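 Pithed rats pretreated with prazosin (1 mg/kg). Compound given iv in cumulative doses. ED25 is the dose (μg/kg) inhibiting vas deferens contraction by 25%. Separate groups of rats (n = 4-6).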

`c1ccc(CN2c3ccccc3CC2C2=NCCN2)cc1` (stereo not given) was tested, and the Prejunctional antagonist potency [1] was “Agonist”, the Postjunctional agonist potency [2] was 0 and the Ki [3] was 17.5 nM. It also gave an ED40 [4] of 0.308 mg/kg and an ED25 [5] of 0.0095 mg/kg.
